Calls of active or inactive are those of the source. No cut-off for these calls is given here.
Assays:
[1] = Antioxidant activity assessed as galvinoxyl radical scavenging activity measured up to 210 mins; assay type: functional
In short: (§1)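 Radical was dissolved in ethanol to about 1.00 absorbance: DPPH read at 517 nm, galvinoxyl at 428 nm. Compound in ethanol was added at 200 μM final and absorbance decay recorded. Percent scavenged = (1 − Abs_detect/Abs_ref) × 100, plotted against incubation time.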

[2] = Antioxidant activity assessed as protection against […]-induced oxidation of DNA at 80 uM up to 675 mins
[3] = Antioxidant activity assessed as protection against […]-induced oxidation of DNA […]; assay type: functional
[4] = Antioxidant activity against beta-carotene and linoleic acid assessed as inhibition of bleaching of beta-carotene at 13.3 uM measured up to 540 mins by autooxidation assay; assay type: functional
In short: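 β-Carotene–linoleic acid emulsion with compound at 13.3 μM. Bleaching of β-carotene by peroxyl radicals from linoleic acid autoxidation was followed as absorbance at 460 nm and plotted against time.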

[5] = test system: Radical scavenging activity; assay: Antioxidant activity assessed as DPPH radical scavenging activity measured up to 300 mins; assay type: functional; in short: as §1
[6] = Antioxidant activity assessed as protection against Cu(2+)/[…]-induced DNA damage up to 180 mins by TBARS assay; assay type: functional
In short: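 DNA (2.0 mg/mL), CuSO4 (5.0 mM) and GSH (3.0 mM) in phosphate buffer (6.1 mM Na2HPO4, 3.9 mM NaH2PO4). Compound added from DMSO at 0.2 mM final. Incubated at 37 °C, with three tubes removed every 30 min and stopped with EDTA (30.0 mM final). TBARS read in the n-butanol layer at 535 nm. Oxidative percentage = (A_x/A_0) × 100 at 150 min relative to control.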

## Cc1cc(=O)oc2c(O)c3occc3cc12
[1]
  IC50: 173 µM
[2]
  Activity: Active
[3]
  Activity: Active
[4]
  Activity: Active
[5]
  IC50: 81.5 µM
[6]
  Activity: Active

## O=c1ccc2cc3ccoc3c(O)c2o1 [XANTHOTOXOL]
[1]
  IC50: 188 µM
[2]
  Activity: Active
[3]
  Activity: Active
[4]
  Activity: Active
[5]
  IC50: 69.6 µM
[6]
  Activity: Active

## Cc1coc2c(O)c3oc(=O)cc(C)c3cc12
[1]
  IC50: 170 µM
[2]
  Activity: Active
[3]
  Activity: Active
[4]
  Activity: Active
[5]
  IC50: 119 µM
[6]
  Activity: Active
